The values below come from ChEMBL document CHEMBL4330168, “Monomeric and Dimeric Cytotoxic Guaianolide-Type Sesquiterpenoids from the Aerial Parts of Chrysanthemum indicum” (J Nat Prod, 2019).

Common to all, as to format: functional, cell-based
In assay [1] the test system is HONE1 cell line. As to the kind of experiment: Cytotoxicity against human HONE1 cells after 48 hrs by MTT assay. To be noted: HONE1, 48 h. A digest of the protocol:
(§1)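 Growth inhibition in nasopharyngeal carcinoma lines (CNE1, CNE2, HONE-1, SUNE-1) and HT-29 colon cells. IC50 values are the mean ± SD of three experiments, with cisplatin as positive control.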
For orientation: Tetrazolium assays rely on reduction of a dye to a coloured formazan, in cell work by metabolically active cells.

In assay [2] the test system is CNE. Briefly: Cytotoxicity against human CNE1 cells after 48 hrs by MTT assay. In outline: as §1
In assay [3] the test system is HT-29. Briefly: Cytotoxicity against human HT-29 cells after 48 hrs by MTT assay. To be noted: HT-29, 48 h. In outline: as §1
Assay [4] has as its system SUNE1. Briefly: Cytotoxicity against human SUNE1 cells after 48 hrs by MTT assay. As to conditions: SUNE1, 48 h. In outline: as §1
Assay [5] has as its system CNE-2. Briefly: Cytotoxicity against human CNE2 cells after 48 hrs by MTT assay. To be noted: CNE-2, 48 h. In outline: as §1

With `C=C1C(=O)O[C@@H]2[C@@H]3[C@@]4(C=C[C@@]3(C)[C@]3(C4)C(=O)O[C@@H]4[C@H]5C(C)=CC(=O)C5=C(C)CC[C@H]43)[C@](C)(O)CC[C@@H]12`, the IC50 in assay [1], in assay [2], in assay [3], in assay [4] and in assay [5] was more than 10 µM throughout.
Consider `C/C=C(\C)C(=O)O[C@H]1C[C@@](C)(O)[C@]23C=C[C@](C)([C@@H]2[C@H]2OC(=O)[C@@H](C)[C@@H]21)[C@]1(C3)C(=O)O[C@@H]2[C@H]3C(C)=CC[C@H]3[C@](C)(O)C[C@H](O)[C@H]21`, for which the IC50 (usually the concentration that gives 50% inhibition) in assay [1] was 9.2 µM; in assay [2], more than 10 µM; in assay [3], more than 10 µM; in assay [4] it was more than 10 µM; in assay [5], 9.9 µM.
For the molecule `C=C1C(=O)O[C@@H]2[C@@H]3[C@@]4(C=C[C@@]3(C)[C@]3(C4)C(=O)O[C@@H]4[C@H]5C(C)=CC[C@H]5[C@](C)(O)C[C@H](O)[C@H]43)[C@](C)(O)CC[C@@H]12`, the 50% inhibitory concentration (IC50) in assay [1], in assay [2], in assay [3], in assay [4] and in assay [5] was more than 10 µM in each case.
With `C/C=C(/C)C(=O)O[C@H]1C[C@@](C)(O)[C@@H]2CC(=O)C(C)=C2[C@H]2OC(=O)[C@@H](C)[C@H]12`, the IC50 in assay [1], in assay [2], in assay [3], in assay [4] and in assay [5] was more than 10 µM throughout.
As for `C=C1C(=O)O[C@H]2[C@H]1[C@@H](O)C[C@@](C)(O)[C@]13C=C[C@](C)([C@H]21)[C@]1(C3)C(=O)O[C@@H]2[C@H]3C(C)=CC[C@H]3[C@](C)(O)C[C@H](OC(=O)/C(C)=C\C)[C@H]21`, the IC50 in assay [1], in assay [2], in assay [3], in assay [4] and in assay [5] was more than 10 µM throughout.
Take `C=C1C(=O)O[C@@H]2[C@H]3C(C)=CC[C@H]3[C@](C)(O)C[C@H](OC(=O)/C(C)=C\C)[C@@H]12`: the IC50 in assay [1] was 7.6 µM; in assay [2], 7.3 µM; in assay [3], more than 10 µM; in assay [4] it was 5.6 µM; in assay [5] it was 7.4 µM.
As for `C/C=C(\C)C(=O)O[C@H]1CC(C)=C2C[C@H](O)[C@](C)(O)[C@@H]2[C@H]2OC(=O)[C@@H](C)[C@@H]21`, the IC50 in assay [1], in assay [2], in assay [3], in assay [4] and in assay [5] was more than 10 µM throughout.
As to `CC1=CC[C@@H]2[C@H]1[C@H]1OC(=O)[C@H](C)[C@@H]1[C@@H](O)C[C@@]2(C)O`, the 50% inhibitory concentration (IC50) in assay [1], in assay [2], in assay [3], in assay [4] and in assay [5] was more than 10 µM throughout.
Regarding `C=C1C(=O)O[C@H]2[C@H]1[C@@H](OC(=O)/C(C)=C/C)C[C@@](C)(O)[C@]13C=C[C@](C)([C@H]21)[C@]1(C3)C(=O)O[C@@H]2[C@H]3C(C)=CC[C@H]3[C@](C)(O)C[C@H](O)[C@H]21`, the IC50 in assay [1] is 7.5 µM; in assay [2], more than 10 µM; in assay [3], more than 10 µM; in assay [4], more than 10 µM; in assay [5], more than 10 µM.
For `C=C1C(=O)O[C@@H]2[C@H]3C(C)=CC[C@H]3[C@](C)(O)C[C@H](OC(=O)/C(C)=C/C)[C@@H]12`, the IC50 is 6.5 µM in assay [1]; 7.9 µM in assay [2]; more than 10 µM in assay [3]; 3 µM in assay [4]; more than 10 µM in assay [5].
